Assay results reported in ChEMBL document CHEMBL1156764, “Structure-based design of pteridine reductase inhibitors targeting African sleeping sickness and the leishmaniases” (J Med Chem, 2010).

Legend:
Pteridine reductase 1 = molecular target: T1, Pteridine reductase 1 (Leishmania major, UniProt Q01782); assay: Inhibition of Leishmania major recombinant PTR1
T1 sequence (Q01782 whole entry): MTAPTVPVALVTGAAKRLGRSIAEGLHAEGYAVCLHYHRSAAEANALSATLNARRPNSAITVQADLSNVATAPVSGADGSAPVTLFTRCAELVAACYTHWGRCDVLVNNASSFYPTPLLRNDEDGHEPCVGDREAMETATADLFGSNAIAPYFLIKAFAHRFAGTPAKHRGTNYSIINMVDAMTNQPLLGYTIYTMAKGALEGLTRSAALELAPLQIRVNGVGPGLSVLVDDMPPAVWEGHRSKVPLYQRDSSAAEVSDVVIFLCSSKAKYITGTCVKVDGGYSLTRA
Summary of the method: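 Recombinant L. major PTR1, stored at 15 mg mL^-1 (stock) in 50 mM Tris-HCl, 250 mM NaCl, 20% glycerol, pH 7.5. Substrate was H2B, with a 10 mM stock in 0.1 M NaOH. Compound stocks were 100 mM in DMSO. IC50 came from dose–response fits corrected with Morrison's tight-binding equation. Ki was calculated from IC50 using the competitive-inhibition equation.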

[1] = Inhibition of Trypanosoma brucei recombinant PTR1
Summary of the method: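 Recombinant enzyme stored at 15 mg mL^-1 in 50 mM Tris-HCl, 250 mM NaCl, 20% glycerol, pH 7.5. Substrate was H2B, prepared as a 10 mM stock in 0.1 M NaOH. Compound stocks were 100 mM in DMSO. IC50 came from dose–response plots fitted with Morrison's tight-binding equation. Ki was calculated from IC50 assuming competitive inhibition.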

[2] = system: Trypanosoma brucei brucei; assay: Antitrypanosomal activity against Trypanosoma brucei brucei Lister 427 blood stream form by Alamar blue assay; type: functional; details: read-out: ED50 (the source's name)
Summary of the method: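 Bloodstream-form Lister 427 grown at 37 °C, 5% CO2 in HMI-9 with neomycin pressure (T7 polymerase and tetracycline repressor lines), fetal calf serum 10%, folate not reduced. Exposed to increasing inhibitor concentrations. Viability read by Alamar blue. ED50 taken from dose–response plots. Three separate determinations, each in quadruplicate (n = 12).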

Row | Compound | Ki (Pteridine reductase 1) [µM] | Ki [1] [µM] | EC50 [2] [µM]
1 | CC1=Nc2c(N)nc(N)nc2NC1(C)C | 12 | > 35 | –
2 | Nc1nc2[nH]ccc2c(=S)[nH]1 | > 27 | > 35 | –
3 | Nc1cc(NC2CC2)nc(N)n1 | > 27 | > 35 | –
4 | Nc1cc(SCc2ccccc2)nc(N)n1 | 0.6 | 3.2 | –
5 | Nc1nc2[nH]cc(CCc3ccccc3)c2c(=O)[nH]1 | > 27 | – | –
6 | N#Cc1c(Br)[nH]c2nc(N)[nH]c(=O)c12 | > 27 | 3.9 | –
7 | CCc1ccc(-c2[nH]c3nc(N)[nH]c(=O)c3c2C#N)cc1 | 16.4 | 0.5 | –
8 | CC(C)c1nc2nc(N)nc(N)c2nc1C(C)C | 0.24 | 3.3 | –
9 | N#Cc1c(-c2ccc3c(c2)OCO3)[nH]c2nc(N)[nH]c(=O)c12 | 2.6 | 0.4 | 123
10 | Nc1cc(N)nc(N)n1 | > 27 | > 35 | –
11 | N#Cc1c[nH]c2nc(N)[nH]c(=O)c12 | > 27 | 5.8 | –
12 | COc1ccc(CSc2cc(N)nc(N)n2)cc1 | 2.7 | 18 | –
13 | COc1ccc(-c2[nH]c3nc(N)[nH]c(=O)c3c2C#N)cc1 | 3.4 | 0.36 | 274
14 | N#Cc1c(-c2ccccc2)[nH]c2nc(N)[nH]c(=O)c12 | > 27 | 0.71 | –
15 | N#Cc1c(-c2cccc(C=O)c2)[nH]c2nc(N)[nH]c(=O)c12 | 4.2 | 0.29 | –
16 | Cc1ccc(Sc2cc(N)nc(N)n2)cc1 | 27 | 5.4 | –
17 | Nc1nc(N)c2nc(-c3ccccc3)c(N)nc2n1 | 3.4 | 1.2 | –
18 | Nc1nc2c(c(=O)[nH]1)CC=N2 [7-DEAZAGUANINE] | – | > 35 | –
19 | CCc1nc(N)nc(N)c1-c1ccc(Cl)cc1 [PYRIMETHAMINE] | – | – | 26.6
